The source of these data is ChEMBL document CHEMBL1132963, “Structure-based design of potent, amidine-derived inhibitors of factor Xa: evaluation of selectivity, anticoagulant activity, and antithrombotic activity” (2000).

In experiment [1] the target is Coagulation factor X (Homo sapiens) (UniProt P00742). The experiment in a line: Apparent association constant against human Coagulation factor X. The procedure, abridged:
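Human fXa at 3.2 nM final in Tris/NaCl buffer pH 7.4 with HSA; inhibitor added from MeOH in triplicate at four to eight concentrations, then chromogenic substrate (0.3 mM stock) to start hydrolysis, read at 405 nm. Free and bound enzyme taken from on-plate standard curves; apparent Kass = [Eb]/[Ef][Io − Ib] from concentrations giving 20–80% inhibition. At least 3 separate experiments averaged.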

Experiment [2] concerns the target Plasminogen (Homo sapiens) (UniProt P00747). The experiment in a line: Tested for inhibition of plasmin.
For a further experiment, the species on record is Homo sapiens. In words: Compound required to double the time to clot formation in reconstituted human plasma, using the prothromboplastin time (PT). The class given is functional. The procedure, abridged:
(§1)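 Reconstituted human plasma; clotting by activated partial thromboplastin time or prothrombin time. Value is the inhibitor concentration that doubles clotting time.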

Experiment [3] deals with Tissue-type plasminogen activator (Homo sapiens) (UniProt P00750). The experiment in a line: Tested for inhibition of Tissue type plasminogen activator. The procedure, abridged: (§2)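 Apparent association constant from inhibition of chromogenic substrate hydrolysis read at 405 nm, using a single substrate concentration suited to each protease. Inhibitor dilutions done in triplicate at four to eight concentrations; Kass computed from free and bound enzyme at 20–80% inhibition. Mean of at least 3 separate experiments.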
Chain of Tissue-type plasminogen activator (Homo sapiens) (P00750 36-562 limits assumed): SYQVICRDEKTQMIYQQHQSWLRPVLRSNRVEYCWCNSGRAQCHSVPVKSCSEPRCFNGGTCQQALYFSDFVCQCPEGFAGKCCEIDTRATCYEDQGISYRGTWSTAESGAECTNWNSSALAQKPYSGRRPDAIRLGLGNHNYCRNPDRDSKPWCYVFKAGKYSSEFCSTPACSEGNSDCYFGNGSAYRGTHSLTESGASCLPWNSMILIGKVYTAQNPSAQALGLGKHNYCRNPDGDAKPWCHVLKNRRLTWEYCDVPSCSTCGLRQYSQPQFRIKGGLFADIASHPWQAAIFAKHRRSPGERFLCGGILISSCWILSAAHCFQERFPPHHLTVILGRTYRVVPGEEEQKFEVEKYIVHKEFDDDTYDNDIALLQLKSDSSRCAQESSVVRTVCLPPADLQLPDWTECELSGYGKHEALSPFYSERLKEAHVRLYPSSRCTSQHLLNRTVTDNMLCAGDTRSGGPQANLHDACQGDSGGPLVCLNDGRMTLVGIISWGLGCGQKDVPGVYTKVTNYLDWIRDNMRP

The target of experiment [4] is Thrombin and coagulation factor X (Homo sapiens) (UniProt P00734+P00742). The experiment in a line: Selectivity as the ratio of Kass value towards fXa to that of thrombin. The class given is protein assay. The procedure, abridged: (§3)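 Ratio of fXa Kass to Kass for the second protease. Each Kass is an apparent association constant from chromogenic substrate hydrolysis kinetics at 405 nm, run at one substrate concentration per protease, in triplicate at four to eight inhibitor concentrations. Each value is the mean of at least 3 separate experiments.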
Chain of Thrombin and coagulation factor X (Homo sapiens) (P00742 whole entry, looked up, other chains not shown): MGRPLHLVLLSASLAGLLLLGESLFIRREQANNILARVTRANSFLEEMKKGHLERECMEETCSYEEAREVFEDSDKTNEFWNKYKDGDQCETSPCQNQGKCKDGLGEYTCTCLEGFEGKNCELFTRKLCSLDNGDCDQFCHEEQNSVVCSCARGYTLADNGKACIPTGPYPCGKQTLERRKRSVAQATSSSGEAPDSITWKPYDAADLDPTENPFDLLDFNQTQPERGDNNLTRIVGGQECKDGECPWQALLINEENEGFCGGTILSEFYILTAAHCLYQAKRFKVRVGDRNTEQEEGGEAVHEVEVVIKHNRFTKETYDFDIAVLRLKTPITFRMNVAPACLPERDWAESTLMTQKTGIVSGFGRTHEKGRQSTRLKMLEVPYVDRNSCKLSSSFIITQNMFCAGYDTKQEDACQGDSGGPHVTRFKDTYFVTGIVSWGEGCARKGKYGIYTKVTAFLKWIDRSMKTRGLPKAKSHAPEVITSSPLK

Experiment [5] in a line: Selectivity as the ratio of Kass value towards fXa to that of tissue plasminogen activator. The procedure, abridged:
as §3

Experiment [6] can be described thus: Selectivity as the ratio of Kass value towards fXa to that of trypsin. The procedure, abridged: as §3
In the next experiment the target is T1, Trypsin II (Bos taurus) (UniProt Q29463).
T1 sequence (whole entry): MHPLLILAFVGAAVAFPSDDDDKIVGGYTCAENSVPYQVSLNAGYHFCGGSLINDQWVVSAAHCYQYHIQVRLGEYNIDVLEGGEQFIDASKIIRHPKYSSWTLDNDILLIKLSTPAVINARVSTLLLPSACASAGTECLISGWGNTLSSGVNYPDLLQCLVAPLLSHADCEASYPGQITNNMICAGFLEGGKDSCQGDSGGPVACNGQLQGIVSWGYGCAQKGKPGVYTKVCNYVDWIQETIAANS
The experiment in a line: Tested for inhibition of trypsin. The procedure, abridged:
as §2

The target of experiment [7] is Prothrombin (Homo sapiens) (UniProt P00734). In words: Tested for inhibition of thrombin. The procedure, abridged:
as §2

Experiment [8] deals with Coagulation factor X (Homo sapiens) (UniProt P00742). The experiment in a line: Selectivity as the ratio of Kass value towards fXa to that of aPC. The procedure, abridged: as §3
Chain of Coagulation factor X (Homo sapiens) (P00742 41-179 limits assumed): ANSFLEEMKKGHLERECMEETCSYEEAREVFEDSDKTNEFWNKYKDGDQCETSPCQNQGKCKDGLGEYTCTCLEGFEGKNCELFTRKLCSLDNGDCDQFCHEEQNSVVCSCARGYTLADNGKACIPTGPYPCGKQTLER
Chain of Coagulation factor X (Homo sapiens) (P00742 235-488 limits assumed): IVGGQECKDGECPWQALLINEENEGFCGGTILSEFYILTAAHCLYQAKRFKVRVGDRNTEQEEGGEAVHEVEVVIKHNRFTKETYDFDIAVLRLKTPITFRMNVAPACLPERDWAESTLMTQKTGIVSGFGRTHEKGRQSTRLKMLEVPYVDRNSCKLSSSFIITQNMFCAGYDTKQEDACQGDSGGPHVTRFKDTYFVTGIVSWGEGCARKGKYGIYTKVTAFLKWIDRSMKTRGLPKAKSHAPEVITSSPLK
In experiment [9] the target is Vitamin K-dependent protein C (Homo sapiens) (UniProt P04070). The experiment in a line: Tested for inhibition of activated protein C. The procedure, abridged:
as §2

A short description of experiment [10]: Compound required to double the time to clot formation in reconstituted human plasma, using activated partial thromboplastin time (APTT). The class given is functional. The procedure, abridged:
as §1

A short description of experiment [11]: Selectivity as the ratio of Kass value towards fXa to that of UK. The procedure, abridged:
as §3

The test system of experiment [12] is Plasminogen and coagulation factor X (Homo sapiens). The experiment in a line: Selectivity as the ratio of Kass value towards fXa to that of plasmin.
The target of experiment [13] is Urokinase-type plasminogen activator (Homo sapiens) (UniProt P00749). The experiment in a line: Tested for inhibition of Urokinase-type plasminogen activator. The procedure, abridged:
as §2

Chain of Plasminogen (Homo sapiens) (P00747 whole entry, looked up): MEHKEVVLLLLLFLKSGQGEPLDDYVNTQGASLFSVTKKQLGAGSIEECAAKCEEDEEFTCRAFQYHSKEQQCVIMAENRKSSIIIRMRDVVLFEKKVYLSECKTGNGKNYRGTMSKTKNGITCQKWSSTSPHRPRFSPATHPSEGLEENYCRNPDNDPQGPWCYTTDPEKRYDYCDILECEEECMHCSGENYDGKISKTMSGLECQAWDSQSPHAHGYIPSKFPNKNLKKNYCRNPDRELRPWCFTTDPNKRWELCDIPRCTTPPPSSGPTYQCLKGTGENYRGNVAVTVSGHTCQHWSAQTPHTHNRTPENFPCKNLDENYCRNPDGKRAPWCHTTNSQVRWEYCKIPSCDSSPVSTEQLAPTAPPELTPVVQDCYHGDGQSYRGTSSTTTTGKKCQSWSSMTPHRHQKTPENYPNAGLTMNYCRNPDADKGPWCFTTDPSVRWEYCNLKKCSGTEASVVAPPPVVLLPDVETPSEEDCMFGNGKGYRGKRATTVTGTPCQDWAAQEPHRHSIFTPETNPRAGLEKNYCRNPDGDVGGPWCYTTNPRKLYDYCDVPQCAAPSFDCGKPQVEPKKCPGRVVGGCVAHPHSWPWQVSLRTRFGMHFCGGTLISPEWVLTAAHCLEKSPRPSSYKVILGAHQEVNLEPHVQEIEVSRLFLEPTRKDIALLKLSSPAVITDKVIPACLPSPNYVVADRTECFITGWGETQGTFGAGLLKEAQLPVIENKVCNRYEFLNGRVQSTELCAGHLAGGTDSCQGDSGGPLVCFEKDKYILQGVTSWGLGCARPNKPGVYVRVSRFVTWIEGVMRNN
Chain of Vitamin K-dependent protein C (Homo sapiens) (P04070 43-197 limits assumed): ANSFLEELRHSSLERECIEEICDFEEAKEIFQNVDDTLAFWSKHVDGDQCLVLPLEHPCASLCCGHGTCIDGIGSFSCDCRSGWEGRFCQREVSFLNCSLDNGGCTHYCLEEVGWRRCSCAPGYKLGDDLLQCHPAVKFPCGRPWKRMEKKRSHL
Chain of Vitamin K-dependent protein C (Homo sapiens) (P04070 212-461 limits assumed): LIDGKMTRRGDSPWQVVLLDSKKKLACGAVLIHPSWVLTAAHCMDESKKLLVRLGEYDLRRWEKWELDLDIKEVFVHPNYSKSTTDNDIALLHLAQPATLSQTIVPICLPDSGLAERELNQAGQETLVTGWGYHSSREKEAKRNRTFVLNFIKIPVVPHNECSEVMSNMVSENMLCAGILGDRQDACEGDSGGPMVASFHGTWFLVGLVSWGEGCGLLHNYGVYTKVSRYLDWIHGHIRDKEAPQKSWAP

As to `CCOC(=O)COc1ccc(NC(=O)c2cccc(C(=N)N)c2)c(NC(=O)c2ccc(C(C)C)cc2)c1`, in experiment [1], the K ass was 1.6e+08 l M-1.

Take `COc1ccc(C(=O)Nc2ccccc2NC(=O)c2cccc(C(=N)N)c2)cc1`: the K ass in experiment [2] is 20000 l M-1; in [3] it was 20000 l M-1; on Trypsin II (Bos taurus), 600000 l M-1; in experiment [7] it was 270000 l M-1; in experiment [9], 15000 l M-1; in [1], 1.4e+07 l M-1. Also, the K ass in [13] was 1000 l M-1. The Activity in the experiment listed under Homo sapiens worked out at 1.5 µM; in experiment [10], 2 µM. In addition, the Ratio in experiment [4] was 56; in [5] it was 750; in experiment [6], 25; in experiment [8], 1000; in experiment [11] it was 15000; in [12], 750.

For the compound `COc1ccc(C(=O)Nc2ccccc2NC(=O)c2ccc(C(=N)N)cc2)cc1`, the K ass in [1] was 5.7e+06 l M-1.

As for `CC(C)c1ccc(C(=O)Nc2cc(O)ccc2NC(=O)c2cccc(C(=N)N)c2)cc1`, the K ass in [1] was 2.3e+08 l M-1.

In the case of `CC(C)(C)c1ccc(C(=O)Nc2ccccc2NC(=O)c2cccc(C(=N)N)c2)cc1`, the K ass in [2] was 6000 l M-1; in experiment [3], 11000 l M-1; at Trypsin II (Bos taurus), 340000 l M-1; in [7], 3e+06 l M-1; in experiment [9], 2000 l M-1; in [1] it was 2.5e+08 l M-1. Further, the Activity in the experiment filed under Homo sapiens stood at 0.96 µM; in [10], 0.67 µM. Besides, the Ratio in [4] was 83; in [5], 23000; in experiment [6], 740; in [8], 13000; in experiment [11] it was greater than 250000; in experiment [12], 42000.

Turning to `COc1ccc(C(=O)Nc2ccccc2NC(=O)C2CCCN(C(=N)N)C2)cc1` (stereo not drawn), in experiment [1], the K ass is 1e+06 l M-1.

`COc1ccc(C(=O)Nc2ccc(C(=N)N)cc2NC(=O)c2ccc(OC)cc2)cc1`: the K ass in experiment [1] was 270000 l M-1.

Regarding `CC(C)c1ccc(C(=O)Nc2cc(OCC(=O)O)ccc2NC(=O)c2cccc(C(=N)N)c2)cc1`, the K ass in experiment [2] was 39000 l M-1; in experiment [3], 7000 l M-1; on Trypsin II (Bos taurus), 2.5e+06 l M-1; in [7], 800000 l M-1; in experiment [9], 14000 l M-1; in experiment [1], 3.4e+08 l M-1. For the same compound, the K ass in experiment [13] is 1000 l M-1. In addition, the Ratio in experiment [4] came to 430; in [5], 49000; in [6], 140; in [8], 24000; in [11], 340000; in [12], 8700.

On to `CCOc1ccc(C(=O)Nc2ccccc2NC(=O)c2cccc(C(=N)N)c2)cc1`, for which, in experiment [1], the K ass was 2.9e+07 l M-1.

Turning to `CC(C)(C)c1ccc(C(=O)Nc2cc(C(=O)O)ccc2NC(=O)c2cccc(C(=N)N)c2)cc1`, the K ass was 73000 l M-1 in experiment [2]; 4000 l M-1 in experiment [3]; 1.2e+07 l M-1 at Trypsin II (Bos taurus); 650000 l M-1 in [7]; 13000 l M-1 in experiment [9]; 1000 l M-1 in experiment [13]. In addition, the figures for the Activity (in the experiment listed under Homo sapiens; in experiment [10]) were 0.83 µM and 0.72 µM, respectively. Also, the Ratio in [4] was determined as 720; in experiment [5] it was 120000; in experiment [6], 390; in experiment [8], 36000; in experiment [11], 470000; in experiment [12], 6400.

With `CC(C)(C)c1ccc(C(=O)Nc2ccsc2C(=O)Nc2cccc(C(=N)N)c2)cc1`, the K ass in experiment [1] was 1.2e+07 l M-1.

As for `CC(C)(C)c1ccc(C(=O)Nc2ccccc2NC(=O)C2CCCN(C(=N)N)C2)cc1` (stereo not drawn), in [1], the K ass is 1.2e+07 l M-1.

Consider `CC(C)(C)c1ccc(C(=O)Nc2ccc(C(=O)O)cc2NC(=O)c2cccc(C(=N)N)c2)cc1`, for which the K ass in experiment [1] is 5.4e+07 l M-1.

In the case of `COc1ccc(NC(=O)c2ccccc2NC(=O)c2cccc(C(=N)N)c2)cc1`, the K ass in experiment [1] was 1.7e+06 l M-1.

`CC(C)(C)c1ccc(C(=O)Nc2ccccc2C(=O)Nc2cccc(C(=N)N)c2)cc1`: the K ass in experiment [1] was 3.5e+06 l M-1.

As for `CC(C)c1ccc(C(=O)Nc2ccccc2NC(=O)c2cccc(C(=N)N)c2)cc1`, the K ass in [1] was 1.8e+08 l M-1.
